T cruzi growth-1 – inhibitors of T. cruzi proliferation; T. cruzi beta-gal in NIH3T3, GalScreen luminescence, 90 h; 77,000 tested, 5.9% active; inhibition, % at 8.34 µM;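 active = mean inhibition above about 93%, with at least 55% of replicates each passing it, limit read from the data, passing the limit was not always enough; inconclusive = only one of those two conditions holds; inactive = neither condition holds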
IDH1 R132H inh – IDH1 R132H (human) inhibition | O75874 | IDH1 R132H reductase, diaphorase/resazurin fluorescence, 60 min | inhibition, % at 10 µM | 70,000 tested, 0.18% active; in the data active = inhibition above about 34%; inconclusive = no clear call, values can overlap the other calls; inactive = below about 11%;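 note: 0% = DMSO and 100% = no enzyme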
Target sequence (O75874 whole entry R132H): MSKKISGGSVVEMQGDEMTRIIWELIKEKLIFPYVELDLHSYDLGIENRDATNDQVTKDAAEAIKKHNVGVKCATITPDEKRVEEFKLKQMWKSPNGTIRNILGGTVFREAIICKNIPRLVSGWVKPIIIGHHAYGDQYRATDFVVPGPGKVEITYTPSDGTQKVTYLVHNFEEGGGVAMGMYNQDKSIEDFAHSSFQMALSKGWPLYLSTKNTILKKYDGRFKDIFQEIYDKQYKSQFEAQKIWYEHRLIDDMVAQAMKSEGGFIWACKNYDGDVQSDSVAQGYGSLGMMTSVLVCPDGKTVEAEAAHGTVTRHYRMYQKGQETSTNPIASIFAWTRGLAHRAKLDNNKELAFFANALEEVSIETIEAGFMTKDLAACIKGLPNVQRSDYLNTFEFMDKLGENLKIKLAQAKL
KDM4C inh – blocks human GASC-1 (KDM4C) demethylase activity; Q9H3R0; 96,000 tested, 0.15% active; GST-KDM4C 2-372, H3K9me3 peptide, LANCE TR-FRET; inhibition, % at 12.5 µM;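 active = mean replicate inhibition above about 25%, with at least 55% of replicates also reaching it, limit read from the data, passing the limit was not always enough; inconclusive = only one of those two conditions met; inactive = neither condition met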
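Compound: one test concentration per compound; Material: GST-GASC-1 enzyme fragment 2-372; Amount: GASC-1 enzyme at 10 nM final in reaction; Also added: H3K9me3 peptide substrate, Fe(II), 2-oxoglutarate; Technique: LANCE TR-FRET; Times: 30 min demethylation and 1 h detection at room temperature.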
Pf Dd2 growth – inhibitors of Plasmodium falciparum Dd2 growth. 94,000 tested, 2.3% active. P. falciparum Dd2 growth, SYBR Green, 72 h; active compounds read low. activity change, % at 10 µM; in the data active = activity change below about -80%; inconclusive = no clear call, values can overlap the other calls
T cruzi growth-2 – blocks T. cruzi growth in NIH3T3 host cells; shares compounds with T cruzi growth-1; T. cruzi beta-gal in NIH3T3, GalScreen luminescence, 90 h; inhibition, % at 8.35 µM; 5,600 tested, 72% active; AID 651739;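 active = mean replicate inhibition above about 95% and at least 55% of replicates individually reaching it, limit read from the data; inconclusive = only one of the two criteria is met; inactive = neither criterion is met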
T cruzi growth-3 – inhibitors of T. cruzi proliferation | shares compounds with T cruzi growth-1 | inhibition, % at 2.09 µM | T. cruzi beta-gal in NIH3T3, GalScreen luminescence, 90 h | 5,600 tested, 21% active;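 active = mean inhibition above about 95%, with at least 55% of replicates also reaching it, limit read from the data; inconclusive = meets just one of the two conditions; inactive = meets neither condition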;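 note: plate controls were neutral control median for no effect and positive control median for full effect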
NIH3T3 tox – cytotoxicity in mouse NIH/3T3 fibroblasts. shares compounds with T cruzi growth-1. NIH/3T3 viability, CellTiter-Glo ATP luminescence, 90 h. cytotoxicity (signal decrease), % at 8.35 µM. 5,600 tested, 14% active. AID 651742;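 active = mean signal decrease across replicates above about 35% based on untreated-well scatter, with enough replicates individually passing, limit read from the data; inconclusive = no rule stated though some were filed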;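 note: 0% = median of neutral control wells and 100% = median of positive control wells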
3T3 cytotox 2 – cytotoxicity in mouse NIH/3T3 fibroblasts | shares compounds with T cruzi growth-1 | NIH/3T3 viability, CellTiter-Glo ATP luminescence, 90 h | inhibition, % at 24.9 µM | 5,600 tested, 56% active | AID 651744;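 active = mean loss of cell viability signal at or above a set limit, and enough replicates individually reaching it; inconclusive = meets only the mean limit or only the replicate share; inactive = meets neither condition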;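 note: 0% = median of neutral control wells and 100% = median of positive control wells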
Numbers without * were called inactive; ? = inconclusive; . = no result shown. This is a sample that favours compounds with a hit; in the whole collection about 5.8% have one here.

SMILES | T cruzi growth-1 | IDH1 R132H inh | KDM4C inh | Pf Dd2 growth | T cruzi growth-2 | T cruzi growth-3 | NIH3T3 tox | 3T3 cytotox 2
C[C@@H]1CCCCO[C@@H](CN(C)C(=O)Cc2ccccc2)[C@@H](C)CN([C@H](C)CO)C(=O)c2cc(NC(=O)Nc3cccc4ccccc34)ccc2O1 | 54 | . | -2 | 5 | . | . | . | .
C[C@@H]1CN([C@H](C)CO)C(=O)Cc2cc(NC(=O)Nc3ccccc3)ccc2O[C@H]1CN(C)CC1CC1 | -38 | 0 | 0 | -16 | . | . | . | .
C[C@@H]1CCCCO[C@H](CN(C)C(=O)Nc2cccc3ccccc23)[C@H](C)CN([C@@H](C)CO)C(=O)c2cc(NC(=O)Cc3ccccc3)ccc2O1 | 107* | 3 | -3 | -75 | 103* | 57 | 0 | -7
C[C@@H]1CN([C@H](C)CO)C(=O)c2cccc(NC(=O)Nc3cccc4ccccc34)c2O[C@H]1CN(C)C(=O)Nc1ccc(F)cc1 | 99* | -1 | 0 | -53 | 103* | 60 | 5 | 21
O=C(Nc1ccc(F)cc1)N1CCCCN2[C@H](CO)[C@@H](c3ccc(C#CC4CC4)cc3)[C@@H]2C1 | 108* | . | -1 | -1 | 112* | 82 | 20 | 104*
OC[C@@H]1[C@H](c2ccc(-c3cccc(F)c3)cc2)[C@@H]2CN(CCC(F)(F)F)CCCCN12 | 91 | . | 0 | -11 | . | . | . | .
COc1cccc(S(=O)(=O)N[C@H]2C=C[C@H](CC(=O)NCc3ccc(F)cc3)O[C@@H]2CO)c1 | -67 | 0 | 0 | 25 | . | . | . | .
Cc1ccc(S(=O)(=O)Nc2ccc3c(c2)C(=O)N([C@H](C)CO)C[C@@H](C)[C@H](CN(C)Cc2ccc(C(F)(F)F)cc2)OCCCC[C@@H](C)O3)cc1 | . | . | -1 | -73 | . | . | . | .
N#C[C@@H]1[C@@H](c2ccccc2)[C@H](CO)N1C(=O)Cc1ccccc1 | 100* | . | -2 | 17 | 44 | 5 | -22 | -9
O=C(COc1ccccc1[N+](=O)[O-])Nc1cccc(-c2nc3cc(Cl)cc(Cl)c3o2)c1 | . | 0 | . | . | . | . | . | .
O=S(=O)(c1ccccc1)N1[C@@H]2CNC[C@H]1C2c1ccc(/C=C/c2ccccc2)cc1 (stereo not given in full) | . | . | -3 | -41 | . | . | . | .
COc1ccc(NC(=O)N(C)C[C@@H]2Oc3ncc(C#Cc4ccc(C(F)(F)F)cc4)cc3C(=O)N([C@H](C)CO)C[C@@H]2C)cc1 | 108* | -1 | -1 | -73 | 101* | ? | 10 | 104*
CCN(C(=O)CSc1nc2sc(C)c(C)c2c(=O)n1-c1ccccc1)c1ccccc1 | . | 0 | . | . | . | . | . | .
O=C(NC1CCCC1)N1CC(=O)N2[C@H](CO)[C@H](c3ccc(-c4ccccc4)cc3)[C@@H]2C1 | . | . | . | 8 | . | . | . | .
CO[C@H]1CN(C)C(=O)c2cc(NC(=O)c3ccc(Oc4ccccc4)cc3)ccc2OC[C@@H](C)NC[C@H]1C | -80 | 0 | 6 | -55 | . | . | . | .
Cc1ccccc1S(=O)(=O)N1CC[C@@H]2[C@H]1c1cc(-c3ccccc3)ccc1N(C)[C@H]2CO | 98* | . | 0 | -70 | 107* | 115* | 12 | 103*
COc1ccccc1S(=O)(=O)N1CC[C@@H]2[C@@H](CO)N(C)c3ccc(-c4ccc(C#N)cc4)cc3[C@@H]21 | 23 | . | -9 | -19 | . | . | . | .
C[C@@H]1CCCCO[C@H](CN(C)Cc2ccc(C(F)(F)F)cc2)[C@@H](C)CN([C@H](C)CO)C(=O)c2cc(NC(=O)Nc3ccc(C(F)(F)F)cc3)ccc2O1 | 99* | 1 | 1 | -66 | 105* | 112* | 0 | -1
COc1ccc(NC(=O)Nc2ccc3c(c2)C(=O)N([C@@H](C)CO)C[C@H](C)[C@@H](CN(C)S(=O)(=O)c2ccc(OC)cc2)OCCCC[C@H](C)O3)cc1 | ? | . | 0 | -61 | 108* | 23 | 18 | 3
COc1cc(O)c(C(=O)c2c(O)cc(C)cc2O)c(C(=O)O)c1 | . | 12 | . | . | . | . | . | .
CC(C)NC(=O)Nc1ccc2c(c1)C(=O)N([C@H](C)CO)C[C@H](C)[C@@H](CN(C)C(=O)Nc1ccc(C(F)(F)F)cc1)OCCCC[C@H](C)O2 | 98* | . | -2 | -46 | 98* | 95 | 13 | 5
N#Cc1cccc(-c2ccc3c(c2)[C@@H]2[C@@H](CCN2C(=O)c2ccc4c(c2)OCO4)[C@H](CO)N3)c1 | ? | . | 1 | -17 | 97* | 73 | 30 | 48*
C[C@H](CO)N1C[C@H](C)[C@H](CN(C)C(=O)Nc2ccccc2)Oc2ncc(C#Cc3ccc(C(F)(F)F)cc3)cc2C1=O | 117* | 0 | . | -35 | 108* | ? | 16 | 105*
COc1ccc(C#Cc2ccc([C@@H]3[C@@H](CO)N4CCCCN(Cc5ccncc5)C[C@H]34)cc2)cc1 | ? | . | 2 | -74 | 100* | ? | 89* | 105*
C[C@H]1CCCCO[C@H](CN(C)Cc2ccc(C(F)(F)F)cc2)[C@@H](C)CN([C@@H](C)CO)C(=O)c2cc(NC(=O)Nc3cccc4ccccc34)ccc2O1 | ? | . | -2 | 2 | 97* | 109* | -4 | 15
SMILES | T cruzi growth-1 | IDH1 R132H inh | KDM4C inh | Pf Dd2 growth | T cruzi growth-2 | T cruzi growth-3 | NIH3T3 tox | 3T3 cytotox 2
Cc1cccc(NC(=O)C2CN(S(=O)(=O)c3ccccc3)CCN2S(=O)(=O)c2ccccc2)c1 (stereo not given) | . | 0 | . | . | . | . | . | .
C[C@H](CO)N1C[C@H](C)[C@H](CN(C)CC2CCCCC2)Oc2ccc(NC(=O)Cc3ccccc3)cc2C1=O | 46 | . | 2 | -3 | . | . | . | .
C[C@@H]1CCCCO[C@@H](CN(C)Cc2ccc(C(F)(F)F)cc2)[C@@H](C)CN([C@H](C)CO)C(=O)c2cc(NS(=O)(=O)c3cccs3)ccc2O1 | 81 | . | 0 | -22 | . | . | . | .
COc1ccc2c3c([nH]c2c1)[C@H](CO)N(CC1CC1)CC31CN(C(=O)c2ccc(F)cc2)C1 | . | . | 0 | -62 | . | . | . | .
COCC#Cc1ccc2c(c1)O[C@H](CN(C)S(=O)(=O)c1ccc(F)cc1)[C@H](C)CN([C@@H](C)CO)S2(=O)=O | 101* | 2 | 5 | -53 | 76 | 18 | 9 | 55*
CO[C@H]1CN(C)C(=O)c2cc(NC(=O)Nc3cccc(Cl)c3)ccc2OC[C@@H](C)N(C)C[C@@H]1C | -110 | 0 | 0 | -5 | . | . | . | .

From PubChem
